Where “and” joins values, the source holds several entries; their conditions need not be identical. Equal entries are not always repeated.
Columns and labels:
Format in all cases: functional
[1] = target: ATP-dependent molecular chaperone HSP82 (Saccharomyces cerevisiae S288c, UniProt P02829); assay: Inhibition of yeast Hsp90 ATPase activity
Procedure, shortened: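 Yeast Hsp90 ATPase activity assay. Original conditions were 1 mM ATP substrate, incubated 3 h at 37 °C. Later optimised conditions used lower ATP and enzyme concentrations, with overnight incubation at 37 °C. IC50 values derived.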

HCT-116 = assay: Inhibition of HCT116 human colon cancer cell proliferation
Procedure, shortened: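 HCT116 colon cancer cells; growth inhibition measured by sulforhodamine B (SRB) assay; GI50 derived.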

[2] = target: ATP-dependent molecular chaperone HSP82 (Saccharomyces cerevisiae S288c) (UniProt P02829); assay: Inhibition of yeast Hsp90 ATPase activity at 40 uM
ATP-dependent molecular chaperone HSP82 (Saccharomyces cerevisiae S288c), sequence (P02829 whole entry, looked up): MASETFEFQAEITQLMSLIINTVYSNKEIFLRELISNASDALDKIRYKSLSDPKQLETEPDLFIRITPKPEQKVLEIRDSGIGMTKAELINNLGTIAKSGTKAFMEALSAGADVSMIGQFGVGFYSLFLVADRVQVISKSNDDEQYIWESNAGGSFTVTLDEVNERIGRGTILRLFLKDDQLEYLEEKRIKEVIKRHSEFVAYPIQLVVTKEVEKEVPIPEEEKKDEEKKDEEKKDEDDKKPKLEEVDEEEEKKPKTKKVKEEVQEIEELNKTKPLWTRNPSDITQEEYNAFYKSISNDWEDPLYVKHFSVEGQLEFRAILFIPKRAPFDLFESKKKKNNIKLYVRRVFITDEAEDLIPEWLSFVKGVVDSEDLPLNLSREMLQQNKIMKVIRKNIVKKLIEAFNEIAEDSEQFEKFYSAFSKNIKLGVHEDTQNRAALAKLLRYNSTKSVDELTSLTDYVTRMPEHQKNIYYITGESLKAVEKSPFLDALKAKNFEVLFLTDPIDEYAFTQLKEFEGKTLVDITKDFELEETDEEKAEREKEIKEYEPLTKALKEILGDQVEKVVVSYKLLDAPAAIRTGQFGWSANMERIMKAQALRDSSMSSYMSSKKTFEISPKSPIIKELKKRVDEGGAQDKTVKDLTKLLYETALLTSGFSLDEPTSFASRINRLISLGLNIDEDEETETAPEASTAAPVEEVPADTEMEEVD

ATP-dependent molecular chaperone HSP82, sequence (P02829 whole entry): as the sequence (P02829 whole entry, looked up) above

Structure (SMILES)	IC50 [1]	GI50 (HCT-116) [µM]	inhibition [2] [%]
CCc1cc(-c2n[nH]c(C)c2-c2ccc3c(c2)OCCO3)c(O)cc1O	8.9 µM and 7.1 µM	–	–
Cc1[nH]nc(-c2cc(Cl)c(O)cc2O)c1-c1ccc2c(c1)OCCO2	< 1 µM	4	–
CC(C)c1cc(-c2[nH]ncc2-c2nc3ccccc3s2)c(O)cc1O	–	–	15
N#CCCCOc1cccc(-c2cn[nH]c2-c2cc(Cl)c(O)cc2O)c1	2.4 µM	30	–
COc1cc(O)c(-c2[nH]ncc2-c2ccc3c(c2)OCO3)cc1C(C)C	–	–	20
COC1=C2CC(C)C[C@H](OC)C(O)C(C)/C=C(\C)[C@H](OC(N)=O)[C@@H](OC)/C=C\C=C(/C)C(=O)NC(=CC1=O)C2=O (single isomer, unassigned) [GELDANAMYCIN]	–	0.067	90
Cc1n[nH]c(-c2ccc(O)cc2O)c1-c1ccc2c(c1)OCCO2	–	–	26
Oc1cc(O)c(-c2n[nH]cc2-c2ccc(-c3ccc(F)cc3)cc2)cc1Cl	1.55 µM	11	–
CCC(C)c1cc(-c2[nH]ncc2-c2ccccc2)c(O)cc1OC (stereo not given)	–	–	10
CCc1cc(-c2[nH]nc(C)c2-c2ccc3c(c2)OCCO3)c(O)cc1O	–	4.1	79
COc1ccc(-c2cn(C)nc2-c2cc(Cl)c(O)cc2O)cc1OC	> 100 µM	–	–
CCC(C)c1cc(-c2n[nH]cc2-c2ccc3c(c2)OCO3)c(O)cc1O (stereo not given)	22.3 µM	–	–
Cc1n[nH]c(-c2ccc(O)c(Cl)c2)c1-c1ccc2c(c1)OCCO2	> 100 µM	–	–
CCC(C)c1cc(-c2[nH]ncc2-c2ccc3c(c2)OCO3)c(O)cc1O (stereo not given)	–	–	64
Cc1[nH]nc(-c2cc(Cl)ccc2O)c1-c1ccc2c(c1)OCCO2	25.5 µM	–	–
COc1ccc(-c2[nH]nc(C)c2-c2ccc3c(c2)OCCCO3)c(O)c1	–	–	25
C=CCNC1=C2CC(C)C[C@H](OC)C(O)C(C)/C=C(\C)[C@H](OC(N)=O)[C@@H](OC)/C=C\C=C(/C)C(=O)NC(=CC1=O)C2=O (single isomer, unassigned) [TANESPIMYCIN]	–	0.021	80
CCC(C)c1cc(-c2[nH]ncc2-c2ccc3c(c2)OCCO3)c(O)cc1OC (stereo not given)	–	–	0
COc1ccc(-c2c[nH]nc2-c2cc(Cl)c(O)cc2O)cc1OC	2.4 µM	13	–
Cc1n[nH]c(-c2ccc(O)cc2O)c1Oc1ccc(F)cc1	–	–	0
Oc1cc(O)c(-c2n[nH]cc2-c2ccc3c(c2)OCCO3)cc1Cl	1.6 µM	23	–
N#CCCCOc1ccc(-c2cn[nH]c2-c2cc(Cl)c(O)cc2O)cc1	< 1 µM	6.8	–
N#CCCCOc1ccccc1-c1cn[nH]c1-c1cc(Cl)c(O)cc1O	12.8 µM	31	–
Cc1n[nH]c(-c2cc(Cl)c(O)cc2O)c1-c1ccccc1	1.65 µM	6.4	–
Cc1n[nH]c(-c2cc(Cl)c(O)cc2O)c1-c1ccc(OCCCC#N)cc1	< 1 µM	3.6	–
CCCc1cc(-c2[nH]nc(C)c2-c2ccc3c(c2)OCCO3)c(O)cc1O	46.1 µM	–	25
COc1ccc(-c2c[nH]nc2-c2cc(C(C)C)c(OC)cc2O)cc1	–	–	13

Reference: ChEMBL document CHEMBL1140247, “The identification, synthesis, protein crystal structure and in vitro biochemical evaluation of a new 3,4-diarylpyrazole class of Hsp90 inhibitors” (Bioorg Med Chem Lett, 2005)
